Reference: ChEMBL document CHEMBL3102820, “Developing bivalent ligands to target CUG triplet repeats, the causative agent of myotonic dystrophy type 1” (J Med Chem, 2013)
Active and inactive are the calls of the source. The rule behind the calls is not given here.

How the values were obtained:
HeLa [1] = experiment: Binding affinity to (CUG)960 RNA (unknown origin) expressed in human HeLa cells assessed as foci dispersion at 20 to 50 uM after 36 hrs by confocal microscopic analysis; format: cell-based
Outline: (§1)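 HeLa cells, about 120,000 per well on coverslips, were transfected after 1 day with 500 ng DMPK-CTG960 plasmid (CTG0 plasmid for control cells). Ligand was given at 20, 35 or 50 μM for 36 h. Cells were then fixed and foci stained by FISH with Cy3-(CAG)10, with TO-PRO-3 nuclear stain. Confocal excitation was 405 nm (acridine ligand uptake), 555 nm (Cy3) and 639 nm (TO-PRO-3). Over 100 cells were scored for foci; two-tailed Student t test.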

[2] = Drug uptake in nucleus of human HeLa cells expressing (CUG)960 RNA at 35 uM after 36 hrs by confocal microscopic analysis; format: ADME, cell-based; outline: as §1
HeLa [3] = experiment: Drug uptake in human HeLa cells expressing (CUG)960 RNA at 35 uM after 36 hrs by confocal microscopic analysis; format: ADME, cell-based; outline: as §1
[4] = Inhibition of (CUG)12 RNA (unknown origin)-MBNL1 interaction after 10 to 15 mins
[5] = Inhibition of biotin-labeled (CUG)12 RNA (unknown origin)-MBNL1 interaction by SPR analysis
Outline: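 SPR in 1X PBS with Tween-20 and excess competitor tRNA. Biotinylated (CUG)12 was immobilized on a streptavidin chip and pre-incubated with ligand at varied concentrations to steady-state RU over 150 s. Then 0.65 μM MBNL1 was injected with ligand at the same concentration. Maximum RU at 150 s was converted to % (CUG)12 bound, normalized to the no-ligand value, and fitted for apparent IC50.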

Nucleic Acid [6] = experiment: Binding affinity to (CUG)12 RNA (unknown origin) assessed as change in melting temperature at 1 equiv treated in aqueous solution by thermal denaturation assay; format: nucleic-acid assay; details: unidentified
[7] = Binding affinity to 5'-TAMRA-labeled (CUG)6 RNA (unknown origin) by fluorescence titration assay
Outline: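 Steady-state fluorescence titration. Ligand was titrated into 5'-TAMRA-(CUG)6 in 1X PBS, and the drop in TAMRA emission was followed. Normalized intensity was plotted against ligand concentration to give a binding isotherm, which was fitted for KD.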

Nucleic Acid [8] = experiment: Binding affinity to (CUG)12 RNA (unknown origin) assessed as change in melting temperature by thermal denaturation assay; format: nucleic-acid assay
Nucleic Acid [9] = experiment: Binding affinity to (CUG)12 RNA (unknown origin) assessed as change in melting temperature at 1 equiv treated in 5% DMSO by thermal denaturation assay; format: nucleic-acid assay
[10] = Cytotoxicity against human HeLa cells assessed as cytotoxicity up to 75 uM after 24 hrs by sulforhodamine B assay
[11] = Drug uptake in human HeLa cell nuclear membrane expressing (CUG)960 RNA coexpressing GFP-tagged MBNL1 at 50 uM after 3 to 10 hrs by live cell microscopic analysis; format: ADME, cell membranes
Outline: (§2)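 HeLa cells co-transfected with DMPK-CTG960 and GFP-MBNL1 plasmids were grown on a gridded dish so each cell could be relocated by DIC. Ligand was added to 50 μM final. Time-lapse confocal images of GFP-MBNL1 foci and acridine fluorescence were taken before addition and at 3, 6 and 10 h. At 10 h, Z-stacks of 1 μm slices through the whole cell were taken. Untreated cells were imaged the same way.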

HeLa [12] = experiment: Binding affinity to (CUG)960 RNA (unknown origin) expressed in human HeLa cells coexpressing GFP-tagged MBNL1 assessed as MBNL1 foci dispersion throughout nucleus at 50 uM after 3 to 10 hrs by live cell microscopic analysis; format: cell-based; outline: as §2
[13] = Drug uptake in human HeLa cell membrane expressing (CUG)960 RNA coexpressing GFP-tagged MBNL1 at 50 uM after 3 to 10 hrs by live cell microscopic analysis; format: ADME, cell-based; outline: as §2
HeLa [14] = experiment: Binding affinity to (CUG)960 RNA (unknown origin) expressed in human HeLa cells coexpressing GFP-tagged MBNL1 assessed as MBNL1 foci dispersion throughout nucleus at Z-plane of cells at 50 uM after 10 hrs by live cell microscopic analysis; format: cell-based; details: unidentified; outline: as §2

Compound | Activity (HeLa [1]) | Drug uptake [2] | Drug uptake (HeLa [3]) | IC50 [5] [µM] | Kd [7] [µM] | other results
Nc1nc(N)nc(NCCCCNc2c3ccccc3nc3ccc(C(=O)NCCCNCCCCCCCCNCCCNC(=O)c4ccc5nc6ccccc6c(NCCCCNc6nc(N)nc(N)n6)c5c4)cc23)n1 | inactive | Active | Active |  |  | 
COc1ccc2nc3cc(Cl)ccc3c(NCCCCNc3nc(N)nc(N)n3)c2c1 |  |  |  |  |  | IC50 [4]: 46 µM
Nc1nc(N)nc(NCCCCNc2c3ccccc3nc3c(C(=O)NCCNCCNCCNCCNC(=O)c4cccc5c(NCCCCNc6nc(N)nc(N)n6)c6ccccc6nc45)cccc23)n1 |  |  |  | 6 | 3.8 | ΔTm (Nucleic Acid [6]): 9.6 °C
CC(=O)NCCCNCCCNCCCNC(=O)c1cccc2c(NCCCCNc3nc(N)nc(N)n3)c3ccccc3nc12 |  |  |  | 15 |  | ΔTm (Nucleic Acid [8]): 2.5 °C
Nc1nc(N)nc(NCCCCNc2c3ccccc3nc3ccc(C(=O)NCCCOCCOCCOCCCNC(=O)c4ccc5nc6ccccc6c(NCCCCNc6nc(N)nc(N)n6)c5c4)cc23)n1 |  |  |  | 28 | 75 | 
Nc1nc(N)nc(NCCCCNc2c3ccccc3nc3c(C(=O)NCCOCCOCCOCCOCCOCCNC(=O)c4cccc5c(NCCCCNc6nc(N)nc(N)n6)c6ccccc6nc45)cccc23)n1 |  |  |  | 37 |  | ΔTm (Nucleic Acid [9]): 1.8 °C
Nc1nc(N)nc(NCCCCNc2c3ccccc3nc3ccc(C(=O)NCCOCCOCCOCCOCCOCCNC(=O)c4ccc5nc6ccccc6c(NCCCCNc6nc(N)nc(N)n6)c5c4)cc23)n1 |  |  |  | 43 |  | 
Nc1nc(N)nc(NCCCCNc2c3ccccc3nc3c(C(=O)NCCNCCNCCNC(=O)c4cccc5c(NCCCCNc6nc(N)nc(N)n6)c6ccccc6nc45)cccc23)n1 | inactive | Not Active | Not Active | 5 | 4.8 | ΔTm (Nucleic Acid [6]): 8.4 °C
CNC(=O)c1ccc2nc3ccccc3c(NCCCCNc3nc(N)nc(N)n3)c2c1 | inactive | Not Active | Not Active | 293 | 66 | ΔTm (Nucleic Acid [9]): 1.8 °C; cytotoxicity at 24 h [10]: < 20%
Nc1nc(N)nc(NCCCCNc2c3ccccc3nc3ccc(C(=O)NCCOCCOCCNC(=O)c4ccc5nc6ccccc6c(NCCCCNc6nc(N)nc(N)n6)c5c4)cc23)n1 |  |  |  | 18 | 23 | ΔTm (Nucleic Acid [9]): 2.7 °C
Nc1nc(N)nc(NCCCCNc2c3ccccc3nc3c(C(=O)NCCCNCCCNCCCNC(=O)c4cccc5c(NCCCCNc6nc(N)nc(N)n6)c6ccccc6nc45)cccc23)n1 | Active | Active | Active | 1.1 | 0.32 | Drug uptake [11]: Active; Activity (HeLa [12]): Active; ΔTm (Nucleic Acid [6]): 9.3 °C; Drug uptake [13]: Active; cytotoxicity at 24 h [10]: < 20%; Activity (HeLa [14]): Active
